Assay [1] deals with Myzus persicae. Briefly: Antifeedant effect against Myzus persicae assessed as inhibition index at 100 ug/cm2 relative to control. The format is functional. Set-up: scale not given: the % may be the effect or the level left. The procedure, abridged: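 Choice settling test on apterous adult M. persicae: 20 boxes of 10 aphids per treatment. Settling inhibition %SI = [1 − (%aphids on treated/%aphids on control surface)] × 100.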

The subject of assay [2] is Leptinotarsa decemlineata. Briefly: Antifeedant effect against Leptinotarsa decemlineata assessed as feeding reduction at 10 ug/cm2. The format is functional, organism-based. The procedure, abridged:
(§1)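 Choice test on leaf disks using adult L. decemlineata or newly emerged fifth-instar S. littoralis larvae. Five to 10 plates per treatment, three insects each. Uneaten leaf-disk area was measured by scanner. %FR = [1 − (treatment/control consumption)] × 100 per arena. Where FR exceeded 50%, EC50 was taken from linear regression of %FR on log dose.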

In assay [3] the test system is Spodoptera littoralis. Briefly: Antifeedant effect against Spodoptera littoralis L6 larvae assessed as relative consumption rate at 10 ug, po after 72 hrs. Type of assay: functional. The procedure, abridged:
(§2)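 Preweighed, newly emerged S. littoralis L6 larvae (20 per experiment) were orally cannulated with 10 µg in 2 µL DMSO; controls got solvent alone. Relative consumption and growth rates were calculated at 72 h on a dry-weight basis. Log-transformed weights were analysed by ANOVA with LSD tests.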

In assay [4] the test system is Spodoptera littoralis. Briefly: Antifeedant effect against Spodoptera littoralis L6 larvae assessed as relative growth rate at 10 ug, po after 72 hrs. Type of assay: functional. Summed up: as §2
Assay [5] has as its system Leptinotarsa decemlineata. Briefly: Insecticidal activity against Leptinotarsa decemlineata assessed as mortality at 5 ug by hemolymph injection after 72 hrs. Type of assay: functional. Summed up: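 Adult L. decemlineata (20 beetles) were injected with 5 µg in DMSO through the metepimeron suture of the thorax. Beetles were kept on potato leaves. Symptoms and mortality were recorded up to 3 days, analysed by contingency tables and Abbott-corrected.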

Assay [6] deals with Myzus persicae. Briefly: Insecticidal activity against Myzus persicae assessed as increase in mortality at 100 ug/cm2 observed daily for 4 days. The format is functional, organism-based. Summed up:
(§3)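 No-choice test: 20 boxes, each with five same-age apterous adult M. persicae (100 insects). Nymphs produced in the first 48 h were separated from adults and kept in similarly treated boxes. Both were observed daily for 4 days for mortality. Analysed by contingency tables and LSD test.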

Assay [7] relates to Myzus persicae. Briefly: Insecticidal activity against Myzus persicae assessed as offspring production at 100 ug/cm2 observed daily for 4 days. Type of assay: functional, organism-based. Summed up: as §3
Assay [8] relates to Myzus persicae. Briefly: Insecticidal activity against Myzus persicae assessed as offspring production at 50 ug/cm2 observed daily for 4 days. The format is functional, organism-based. The procedure, abridged:
as §3

For assay [9], the system named is Spodoptera littoralis. Briefly: Antifeedant effect against Spodoptera littoralis assessed as feeding reduction at 100 ug/cm2 relative to control. The format is functional. Set-up: scale not given: the % may be the effect or the level left. The procedure, abridged: as §1

Molecules are shown by their SMILES.

As for `C=C(C)[C@H]1Cc2c(ccc3c2O[C@@H]2COc4cc(OC)c(OC)cc4[C@@H]2C3=O)O1` [ROTENONE], the Activity with Myzus persicae [1] is less than 40%; in assay [2], “Toxic”; in the assay with Spodoptera littoralis [3], 20.88 mg; in the assay on Spodoptera littoralis [4] it was 3.47 mg; in [5], 100%; in the assay with Myzus persicae [6], “Non-toxic”. Further, the figures for the Activity entry in the assay on Myzus persicae [7], with Myzus persicae [8] and in the assay with Spodoptera littoralis [9] were “Toxic”, “Toxic” and greater than 40%, respectively.

The values above are taken from ChEMBL document CHEMBL1142626, “Insecticidal and mutagenic evaluation of two annonaceous acetogenins” (J Nat Prod, 2000).
